Screening results: PubChem, The Scripps Research Institute Molecular Screening Center
The list is not random: actives were taken first. Their share in the collection is about 4.5%.
TAAR1 ag = human TAAR1 agonism | Q96RJ0 | CHO RD-HGA16 TAAR1, Fluo-8 calcium fluorescence; vehicle wells 0%, saturating PEA agonist 100% | activation, % at 3 µM | 360,000 compounds, 0.99% hits;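 active = activation above the mean activation of all test compounds in the run plus 3 SD, cut at about 38% in these data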
Target sequence (Q96RJ0 whole entry, looked up): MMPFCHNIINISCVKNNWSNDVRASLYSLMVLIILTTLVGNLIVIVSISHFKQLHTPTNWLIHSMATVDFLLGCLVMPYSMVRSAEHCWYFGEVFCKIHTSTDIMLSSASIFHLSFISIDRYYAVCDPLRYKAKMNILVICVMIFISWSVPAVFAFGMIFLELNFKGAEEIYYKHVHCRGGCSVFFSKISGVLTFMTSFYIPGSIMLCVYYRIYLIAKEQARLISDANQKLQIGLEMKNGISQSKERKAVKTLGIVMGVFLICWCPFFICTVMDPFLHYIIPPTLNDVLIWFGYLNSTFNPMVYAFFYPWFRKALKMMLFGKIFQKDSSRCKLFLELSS
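Test system: RD-HGA16 (CHO) cells co-expressing Gα16 and hTAAR1 | Doses: Single dose, 3 µM | Schedule: 17-24 h seeding, 75 min 37 °C dye, 30 min RT | Evaluation: % activation from peak over basal fluorescence ratio, DMSO-to-PEA scaled | Technique: Kinetic Fluo-8 calcium fluorescence | Benchmarks: Low control DMSO, high control PEA (EC100)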
TAAR1 antagonist = human TAAR1 antagonism. Q96RJ0. CHO RD-HGA16 TAAR1, Fluo-8 calcium fluorescence, antagonist. inhibition, % at 3 µM. 360,000 compounds, 1.5% hits;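 active = inhibition above a per-plate cutoff, the mean inhibition of test compounds on that plate plus 3 SD, cut at about 49% in these data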
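Test system – hTAAR1-expressing CHO RD-HGA16 cells, Gα16-coupled · Also added – β-PEA at EC80 concentration, post-compound challenge · Compound – 3 µM, single point · Incubation – dye loading 75 min at 37 °C, then 30 min room temperature · Measured by – Fluo-8 intracellular calcium dye fluorescence, real-time kinetic reads · Benchmarks – vehicle and agonist controls · Replicates – singlicate, one well per test compound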
CHO parental Ca = signal in parental CHO cells, OX1R antagonist counter-screen. parental CHO-K1, ATP-induced calcium, Fluo-8 fluorescence. inhibition, % at 5.6 µM. 330,000 compounds, 0.63% hits;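 active = inhibition above that plate's mean sample inhibition plus 3 SD, cut at about 26% in these data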
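Material: parental CHO cells / Compound: single nominal dose of 5.6 µM per compound / Signal: Fluo-8 fluorescence / Replicates: singlicate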
OX1R antag-1 = OX1R (human) antagonism | O43613 | OX1R-expressing cells, FRET antagonist read-out | inhibition, % at 6.6 µM | 330,000 compounds, 1.8% hits; in the data active = inhibition mostly above about 38%, no sharp cut-off; inactive = mostly below about 40%
GPR7 antagonist = blocks human GPR7 receptor signaling; P48145; GPR7-expressing cells, fluorescence antagonist assay; inhibition, % at 4.4 µM; 290,000 compounds, 1.1% hits; AID 1861; in the data active = inhibition above about 16%, passing the limit was not always enough;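 note: cells stimulated with the agonist NPW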
Target sequence (P48145 whole entry, looked up): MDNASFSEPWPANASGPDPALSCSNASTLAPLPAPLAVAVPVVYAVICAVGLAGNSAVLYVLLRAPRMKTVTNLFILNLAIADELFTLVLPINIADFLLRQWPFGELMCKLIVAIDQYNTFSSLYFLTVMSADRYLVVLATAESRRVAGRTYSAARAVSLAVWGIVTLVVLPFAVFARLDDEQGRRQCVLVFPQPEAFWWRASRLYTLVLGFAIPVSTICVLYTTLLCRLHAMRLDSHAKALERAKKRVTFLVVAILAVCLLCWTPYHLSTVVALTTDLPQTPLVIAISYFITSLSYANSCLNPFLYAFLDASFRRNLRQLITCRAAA
OX1R antag-2 = blocks the human orexin 1 receptor. AID 434989. 330,000 compounds, 0.43% hits. inhibition, % at 5 µM. CHO/OX1R cells, Fluo-8 calcium fluorescence, orexin A. O43613;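 active = inhibition above its plate's threshold, mean inhibition of all tested compounds on the plate plus 3 SD, cut at about 37% in these data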
nonsel antag count = nonselective antagonist in TAAR1 antagonist counter-screen; shares compounds with TAAR1 antagonist; counterscreen cell line, calcium fluorescence, antagonist mode; inhibition, % at 3 µM; 2,400 compounds, 77% hits; AID 651780; in the data active = inhibition above about 22%;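 note: CHO-Ga16 host cells stimulated with ATP at an EC80 level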
TAAR1 antag conf = human TAAR1 antagonism, confirmed; inhibition, % at 3 µM; TAAR1-expressing cells, fluorescence antagonist read-out; shares compounds with TAAR1 antagonist; AID 651785; 2,400 compounds, 40% hits; in the data active = inhibition above about 49%;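 note: CHO-Ga16 host cells challenged with agonist PEA near its EC80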
Ga16 nonsel ag = counter-screen for TAAR1 antagonists: nonselective Ga16 agonists | shares compounds with TAAR1 antagonist | Ga16-expressing cells, calcium fluorescence, agonist counterscreen | activation, % at 3 µM | 2,400 compounds, 18% hits | AID 651953; in the data active = activation above about 12%
TAAR1 ag counter = counter-screen for human TAAR1 antagonists: TAAR1 agonists; activation, % at 3 µM; shares compounds with TAAR1 antagonist; hTAAR1 cell line, fluorescence activation, agonist mode; AID 651955; 2,400 compounds, 2% hits; in the data active = activation above about 37%;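 note: CHO cells stably expressing TAAR1 with calcium dye readout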
A number is an active result; 0 = inactive; - = not tested or not shown.

SMILES	TAAR1 ag	TAAR1 antagonist	CHO parental Ca	OX1R antag-1	GPR7 antagonist	OX1R antag-2	nonsel antag count	TAAR1 antag conf	Ga16 nonsel ag	TAAR1 ag counter
COc1ccc(C2(OC)Oc3cc(OC)ccc3C(=O)C2(O)OC)cc1 (stereo not drawn)	0	0	-	-	-	-	-	-	-	-
CCN1CCN(Cc2ccc(NC(=O)c3cccc(-c4ccc5nc(NC(=O)C6CC6)sc5n4)c3)cc2C(F)(F)F)CC1	0	66	-	-	-	-	44	60	0	0
COc1ccc(CCn2c(C)cc(C(=O)CSc3nc(N)cc(=O)[nH]3)c2C)cc1	0	51.3	0	0	0	0	37.3	0	0	0
Cc1sc2ncnc(N3CCC(C(=O)NNC(=O)COc4cccc(C(F)(F)F)c4)CC3)c2c1C	0	64	0	0	-	0	28	0	0	0
CCN(C[C@H]1N[C@@](Cc2ccccc2)(C(=O)OC)[C@H]2C(=O)N(C)C(=O)[C@@H]12)S(=O)(=O)c1ccc(OC(F)(F)F)cc1	0	64	0	0	-	0	26	0	0	0
CCN(CC)S(=O)(=O)c1ccc(C(O)=C(C#N)c2nc3ccccc3n2C)cc1	0	65.6	-	-	-	-	30.5	58.7	13.1	0
C[C@@H](NC(=O)c1nc[nH]c1C(=O)NCC(=O)OCc1ccccc1)c1ccccc1	0	68	0	0	0	0	32	55	0	0
O=C(NCCNc1ccc([N+](=O)[O-])cc1)c1ccc(Cl)cc1	0	0	0	0	0	0	-	-	-	-
CCCCCCN1C[C@@H](n2cc(C3CC3)nn2)[C@H](O)C[C@@H]1c1ccc(Cl)cc1	0	0	-	-	-	-	-	-	-	-
COc1ccc(-c2csc(N3CCN(c4cc(C)nc5ccccc45)CC3)n2)cc1OC	0	60	0	0	0	0	27	0	0	0
CC(C)c1c(C(=O)N/N=C/c2c[nH]c3ccccc23)nnn1-c1nonc1N	0	75	0	0	0	0	40	62	18	0
COc1ccc(C2=NS(=O)(=O)N(C)C(C(=O)Nc3cc(C)ccc3O)=C2)cc1OC	0	70	0	0	0	0	40	51	0	0
CCOC(=O)N1CCN(c2ccc(C(=O)c3cccc(F)c3)cc2)CC1	-	-	0	0	0	0	-	-	-	-
COc1ccccc1-c1cccc([C@@H]2C[C@H]3[C@H](CON3C)CN2C(=O)CCc2ccccc2)c1	0	0	-	-	-	-	-	-	-	-
O=C(CN1C(=O)C(=O)N(C2CCCC2)C1=O)NCCc1ccc(F)cc1	0	0	0	0	-	0	-	-	-	-
N#CC(C#N)=Cc1cc2ccccc2nc1N1CCOCC1	0	0	0	0	0	0	-	-	-	-
O=C(NCc1ccc(F)cc1)c1cccc2c1C(=O)c1ccc(N3CCOCC3)cc1S2(=O)=O	0	55.5	0	0	-	0	27.4	0	0	0
O=C(O)c1cc(NC(=O)c2ccc3c(c2)C(=O)N(Cc2cccnc2)C3=O)cc(C(=O)O)c1	0	0	0	0	0	0	-	-	-	-
C=CCC[C@H](Cc1ccc(F)cc1)C(=O)OC[C@H](Cc1c[nH]c2ccccc12)NC(=O)[C@H](CC=C)CC(=O)NCCO	0	73.0	0	0	-	0	25.7	0	0	0
O=C1Nc2ccc(Br)cc2C1=C1CCCCC1	0	76	0	0	0	0	0	0	0	0
COCCn1c(SCC(=O)Nc2ccccc2OC)nc2c(oc3ccccc32)c1=O	0	52	0	0	0	0	0	0	0	0
COCCCNC(=O)[C@@H](Cc1ccccc1)NC(=O)[C@H]1O[C@@H](n2ccc(=O)[nH]c2=O)[C@H](O)[C@@H]1O	0	0	-	-	-	-	-	-	-	-
COc1cc(NC(=O)c2cc3ccccc3o2)ccc1NC(=O)c1ccco1	0	64.2	0	0	0	0	26.3	51.0	0	0
CC(C)(C)OC(=O)NCc1ccc(CNC(=O)c2[nH]cnc2C(=O)Nc2ccccc2F)cc1	0	71.0	-	-	-	-	42.1	0	0	0
CCOC(=O)C(C)N1C(=O)S/C(=C\c2ccc(-c3ccccc3C(=O)O)o2)C1=O (stereo not drawn)	0	0	0	0	0	0	-	-	-	-
SMILES	TAAR1 ag	TAAR1 antagonist	CHO parental Ca	OX1R antag-1	GPR7 antagonist	OX1R antag-2	nonsel antag count	TAAR1 antag conf	Ga16 nonsel ag	TAAR1 ag counter
COc1cc(OC)c(-c2nnc3n(CCc4ccccc4)c(=O)c4ccccc4n23)cc1OC	0	68	0	0	0	0	26	0	0	0
COc1cccc(-c2csc(N3CCN(C(=S)NCC(C)C)CC3)n2)c1	0	65	0	0	0	0	42	0	0	0
N#Cc1ccccc1NC(=O)COC(=O)CN1C(=O)C2CCCCC2C1=O (stereo not drawn)	0	0	0	0	-	0	-	-	-	-
Cc1n[nH]c(C)c1CCc1nc2c3ccccc3nc(SCC(=O)Nc3ccccc3F)n2n1	0	61.3	0	0	0	0	22.6	0	0	0
CC(=O)c1ccc(OCCCC(=O)Nc2cc(Cl)ccc2-n2cncn2)cc1	0	0	0	0	0	0	-	-	-	-
CCO[C@H]1OC(C(=O)NCc2nc3ccccc3[nH]2)=C[C@@H](c2csc3ccccc23)[C@@H]1CCCO	0	53.6	0	0	0	0	25.6	0	0	0
COc1ccccc1N1CCN(C(=O)c2cccc(C(=O)N3CCN(c4ccccc4OC)CC3)c2)CC1	0	54.5	0	0	0	0	27.3	48.8	0	0
Cc1n[nH]c(C)c1S(=O)(=O)N(CC(=O)NC1CCCC1)c1ccc(C(C)C)cc1	0	61.3	0	0	0	0	22.5	0	0	0
CCOC(=O)c1ccc(NC(=O)CN(C)S(=O)(=O)c2ccc(Br)s2)cc1	0	85.1	0	0	0	0	38.3	0	0	0
COc1cc(-c2nnc(COC(=O)c3cccn3C)o2)cc(OC)c1OC	0	0	0	0	0	0	-	-	-	-
CCOC(=O)[C@]12CCCC=C1N(Cc1ccccc1)C(=O)[C@H](CC(=O)N1CCCCCC1)C2	0	0	-	-	-	-	-	-	-	-
Cc1sc2ncnc(N3CCC(C(=O)NNC(=O)COc4ccccc4F)CC3)c2c1C	0	65	0	0	-	0	31	0	0	0
CCCC(=O)N1CCCC1(C)C(=O)Nc1ccc2nc(C)ccc2c1 (stereo not drawn)	0	0	-	-	-	-	-	-	-	-
O=C(c1ccncc1)N1CCN(C(=O)c2ccco2)CC1	0	0	0	0	0	0	-	-	-	-
COc1ccc(-c2cc(C(=O)N(C)CC(=O)Nc3ccccc3C(F)(F)F)c3ccccc3n2)cc1OC	0	67	-	-	-	-	34	49	0	0
